Values after ≈ are worked out from the molar mass of the structure shown.
How the values were obtained:
[1] = system: Streptococcus pneumoniae; test: Antibacterial activity against Streptococcus pneumoniae ATCC 49619 after 18 hrs; assay type: functional; conditions: ATCC 49619, 18 h
How it was run: (§1)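 Broth microdilution in Nutrient Broth No. 2. Ethanol stocks were diluted in broth to 0.01–128 µg/ml for triclosan and 0.25–256 µg/ml for glycosides. Overnight 37°C NB2 cultures were diluted 1 in 10^4 in saline and added to the wells. Plates were incubated at 37°C with OD read every 15 min after agitation. MIC was the lowest concentration giving no OD increase at 18 h.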

[2] = system: Streptococcus pyogenes; test: Antibacterial activity against Streptococcus pyogenes ATCC 19615 after 18 hrs; assay type: functional; conditions: ATCC 19615, 18 h; how it was run: as §1
[3] = system: Proteus mirabilis; test: Antibacterial activity against Proteus mirabilis ATCC 12453 after 18 hrs; assay type: functional; conditions: ATCC 12453, 18 h
How it was run: (§2)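 Broth microdilution in Nutrient Broth No. 2; stocks in ethanol diluted to 0.01–128 µg/ml (triclosan) or 0.25–256 µg/ml (glycosides). Overnight 37 °C NB2 cultures diluted 1 in 10^4 in saline and added to the dilutions. Incubation at 37 °C with agitation, OD read every 15 min; MIC is the lowest concentration preventing any OD rise after 18 h.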

[4] = system: Staphylococcus aureus; test: Antibacterial activity against Staphylococcus aureus ATCC 6538P after 18 hrs; assay type: functional; how it was run: as §2
[5] = system: Proteus vulgaris; test: Antibacterial activity against Proteus vulgaris OCC 195 after 18 hrs; assay type: functional; conditions: OCC 195, 18 h; how it was run: as §2
[6] = system: Escherichia coli; test: Antibacterial activity against Escherichia coli ATCC 11775 after 18 hrs; assay type: functional; how it was run: as §2
[7] = system: Aeromonas hydrophila; test: Antibacterial activity against Aeromonas hydrophila OCC 778 after 18 hrs; assay type: functional; conditions: OCC 778, 18 h; how it was run: as §2
[8] = system: Salmonella enteritidis; test: Antibacterial activity against Salmonella enterica subspecies enterica serotype Enteritidis 13076 after 18 hrs; assay type: functional, Salmonella enterica subsp. enterica serovar Enteritidis; conditions: Salmonella enterica, 13076, 18 h; how it was run: as §2
[9] = Antibacterial activity against Salmonella enterica subspecies enterica serotype Arizonae OCC 706 after 18 hrs; assay type: functional, Salmonella enterica subsp. enterica serovar Arizonae; conditions: OCC 706, 18 h; how it was run: as §2
[10] = Antibacterial activity against Salmonella enterica subspecies enterica serotype Indiana OCC 597 after 18 hrs; assay type: functional, Salmonella enterica subsp. enterica serovar Indiana; conditions: OCC 597, 18 h; how it was run: as §2
[11] = system: Staphylococcus aureus; test: Antibacterial activity against Staphylococcus aureus ATCC 6538 after 18 hrs; assay type: functional; conditions: ATCC 6538, 18 h; how it was run: as §2
[12] = system: Streptococcus pneumoniae; test: Antibacterial activity against Streptococcus pneumoniae 6305 after 18 hrs; assay type: functional; conditions: Streptococcus pneumoniae, 6305, 18 h; how it was run: as §1
[13] = system: Salmonella enterica subsp. enterica serovar Abony; test: Antibacterial activity against Salmonella enterica subspecies enterica serotype Abony NCTC 6017 after 18 hrs; assay type: functional; conditions: NCTC 6017, 18 h; how it was run: as §2
[14] = system: Staphylococcus epidermidis; test: Antibacterial activity against Staphylococcus epidermidis ATCC 12228 after 18 hrs; assay type: functional; conditions: ATCC 12228, 18 h; how it was run: as §2
[15] = Antibacterial activity against Salmonella enterica subspecies enterica serotype Virchow NCTC 5742 after 18 hrs; assay type: functional, Salmonella enterica subsp. enterica serovar Virchow; conditions: NCTC 5742, 18 h; how it was run: as §2
[16] = system: Escherichia coli; test: Antibacterial activity against Escherichia coli ATCC 8739 after 18 hrs; assay type: functional; conditions: ATCC 8739, 18 h; how it was run: as §2
[17] = system: Klebsiella pneumoniae; test: Antibacterial activity against Klebsiella pneumoniae ATCC 13883 after 18 hrs; assay type: functional; conditions: ATCC 13883, 18 h; how it was run: as §2
[18] = system: Klebsiella aerogenes; test: Antibacterial activity against Enterobacter aerogenes ATCC 13048 after 18 hrs; assay type: functional; conditions: ATCC 13048, 18 h; how it was run: as §2
[19] = system: Bacillus cereus; test: Antibacterial activity against Bacillus cereus ATCC 14579 after 18 hrs; assay type: functional; conditions: ATCC 14579, 18 h; how it was run: as §2
[20] = system: Pseudomonas aeruginosa; test: Antibacterial activity against Pseudomonas aeruginosa ATCC 27853 after 18 hrs; assay type: functional; conditions: ATCC 27853, 18 h; how it was run: as §2
[21] = Antibacterial activity against Salmonella enterica subspecies enterica serotype Pullorum OCC 273 after 18 hrs; assay type: functional, Salmonella enterica subsp. enterica serovar Pullorum; conditions: OCC 273, 18 h; how it was run: as §2
[22] = system: Citrobacter freundii; test: Antibacterial activity against Citrobacter freundii OCC 851 after 18 hrs; assay type: functional; conditions: OCC 851, 18 h; how it was run: as §2
[23] = system: Escherichia coli; test: Antibacterial activity against Escherichia coli ATCC 10536 after 18 hrs; assay type: functional; conditions: ATCC 10536, 18 h; how it was run: as §2
[24] = Antibacterial activity against Salmonella enterica subspecies enterica serotype Nottingham NCTC 7832 after 18 hrs; assay type: functional, Salmonella enterica subsp. enterica serovar Nottingham; conditions: NCTC 7832, 18 h; how it was run: as §2
[25] = system: Staphylococcus epidermidis; test: Antibacterial activity against Staphylococcus epidermidis 155 after 18 hrs; assay type: functional; conditions: Staphylococcus epidermidis, 155, 18 h; how it was run: as §2
[26] = Antibacterial activity against Enterobacter cloacae ATCC 13047 after 18 hrs; assay type: functional, Enterobacter cloacae subsp. cloacae; conditions: ATCC 13047, 18 h; how it was run: as §2
[27] = system: Staphylococcus haemolyticus; test: Antibacterial activity against Staphylococcus haemolyticus OCC 2223 after 18 hrs; assay type: functional; conditions: OCC 2223, 18 h; how it was run: as §1
[28] = system: Escherichia coli; test: Antibacterial activity against Escherichia coli 700728 after 18 hrs; assay type: functional; conditions: Escherichia coli, 700728, 18 h; how it was run: as §2

For `OC[C@H]1O[C@@H](Oc2cc(Cl)ccc2Oc2ccc(Cl)cc2Cl)[C@H](O)[C@@H](O)[C@@H]1O`, the MIC [1] was 128 µg/mL (≈ 283 µM), the MIC [2] was 32 µg/mL (≈ 70.8 µM) and the MIC [3] was 16 µg/mL (≈ 35.4 µM). For the same molecule, the MIC [4] was 4 to 8 µg/mL (≈ 8.86 to 17.7 µM), the MIC [5] was 64 µg/mL (≈ 142 µM) and the MIC [6] was 8 to 64 µg/mL (≈ 17.7 to 142 µM). For the same molecule, the MIC [7] was greater than 256 µg/mL, the MIC [8] was 16 to 32 µg/mL (≈ 35.4 to 70.8 µM) and the MIC [9] was 16 to 32 µg/mL (≈ 35.4 to 70.8 µM). It also gave an MIC [10] of 16 to 32 µg/mL (≈ 35.4 to 70.8 µM), an MIC [11] of 4 to 8 µg/mL (≈ 8.86 to 17.7 µM) and an MIC [12] of 128 µg/mL (≈ 283 µM). The MIC [13] was 16 to 32 µg/mL (≈ 35.4 to 70.8 µM), the MIC [14] was 8 to 16 µg/mL (≈ 17.7 to 35.4 µM) and the MIC [15] was 16 to 32 µg/mL (≈ 35.4 to 70.8 µM). For the same molecule, the MIC [16] was 8 to 64 µg/mL (≈ 17.7 to 142 µM), the MIC [17] was 0.5 µg/mL (≈ 1.11 µM) and the MIC [18] was 64 µg/mL (≈ 142 µM). The MIC [19] was 256 µg/mL (≈ 567 µM), the MIC [20] was greater than 256 µg/mL and the MIC [21] was 16 to 32 µg/mL (≈ 35.4 to 70.8 µM). The MIC [22] was 64 µg/mL (≈ 142 µM), the MIC [23] was 8 to 64 µg/mL (≈ 17.7 to 142 µM) and the MIC [24] was 16 to 32 µg/mL (≈ 35.4 to 70.8 µM). It also gave an MIC [25] of 8 to 16 µg/mL (≈ 17.7 to 35.4 µM), an MIC [26] of 16 µg/mL (≈ 35.4 µM) and an MIC [27] of 16 µg/mL (≈ 35.4 µM). The MIC [28] was 8 to 64 µg/mL (≈ 17.7 to 142 µM).

From ChEMBL document CHEMBL4325893, “Synthesis and antibacterial profiles of targeted triclosan derivatives” (2019)
